Results: ChEMBL document CHEMBL4513216, “Probing the Open Global Health Chemical Diversity Library for Multistage-Active Starting Points for Next-Generation Antimalarials” (ACS Infect Dis, 2020)

assay: Toxicity liver stage against HepG2, at 10uM; assay type: cell-based; design: test concentration 10 uM, cell line HepG2-A16-CD81EGFP; details: human, HepG2-A16-CD81EGFP cells; read-out: INHIBITION
In short: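 Uninfected HepG2-A16-CD81EGFP cells, 3 × 10^3 per well, 1536-well, plated on prespotted compound at 10 μM final, parasite-free screening media added to match infected plates; puromycin 10 μM positive, DMSO 0.5% negative; run in parallel with 48 h PbLuc assay at 37 °C, 5% CO2; viability by CellTiter-Glo luminescence, normalized to controls.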

| Structure (SMILES) | cytotoxicity at 10 µM [%] |
| --- | --- |
| O[C@@H]1C[C@@H](c2nc(Cc3ccccc3)no2)N(Cc2ncc[nH]2)C1 | 2.63 |
| CN1C(=O)CO[C@H](c2ccc(NC(=O)c3cccc(F)c3)cc2)[C@H]1CO | 10 |
| CC(=O)N1CCN2C[C@H](CO)[C@@H](c3ccccc3)[C@H]2C1 | 3.54 |
| CC(C)NC(=O)[C@H](C)NC(=O)N1CCN(c2ccc(Cl)cc2)CC1 | 0.592 |
| Cn1cccc1C(O)CNS(=O)(=O)Cc1ccccc1 (stereo not given) | -37.1 |
| CCSc1ccccc1C(=O)NCCN1CCC(c2cccs2)CC1 | -7.98 |
| CN(C)c1ccc(C(O)CNS(=O)(=O)C2CC2)cc1 (stereo not given) | -4.99 |
| Cc1cccc(C(=O)N2CCc3c(CN(C)C)nn(C)c3C2)n1 | 3.61 |
| Cc1nc([C@@H]2C[C@@H]3CCN(Cc4cnn(C)c4)C[C@H]3O2)sc1C | -3.49 |
| CCn1cc(CNC(=O)C2CCCC2)cn1 | 9.18 |
| CCn1nc(C)c2nc(C)nc(NC3CCCC3)c21 | 9.12 |
| CCn1cc(CN2CCN(C(=O)c3cc(Br)cs3)CC2)c(C)n1 | 4.95 |
| CCC(O)Cn1nc(-c2ccc(C(=O)O)cc2)cc1-c1ccc(F)cc1 (stereo not given) | 1.24 |
| CCc1ccccc1NC(=O)NCc1nnc(SC)n1C | 3.73 |
| Cc1ncc(CNC(=O)CCc2ccccc2F)c(C2CCCN2C)n1 (stereo not given) | -7.55 |
| Nc1nc(C2CCN(C(=O)c3cnccn3)CC2)cs1 | -7.33 |
| COc1ccc(S(=O)(=O)N2CCC(O)(CN(C)C)C2)cc1 (stereo not given) | -3.36 |
| Cc1cc(-c2cc(F)ccc2C(=O)O)nc(C2CCCCN2C(C)C)n1 (stereo not given) | -3.42 |
| C[C@]1(O)CN(Cc2cscn2)CC[C@@H]1Oc1cccc(F)c1 | 7.08 |
| Cn1ccnc1CN1CCC(Cc2ccccn2)CC1 | -10.2 |
| CNc1nc(C2CCCCN2C(=O)COC)nc2c1CN(C)CC2 (stereo not given) | -13.1 |
| CNc1nc(C2CCCCN2C(=O)C(C)(C)OC)nc2c1CN(C)CC2 (stereo not given) | -6.61 |

| Structure (SMILES) | cytotoxicity at 10 µM [%] |
| --- | --- |
| CC(=O)N1CCCCC1c1nnc2n1CCNC2 (stereo not given) | 14.7 |
| Cc1cnn(-c2ccc(S(N)(=O)=O)cc2F)c1 | 1.64 |
| CC1CN(C)c2ccccc2CN1CCn1cncn1 (stereo not given) | -12.7 |
| CCC(=O)NCC(=O)NCC1(O)CCC(C(C)(C)C)CC1 (stereo not given) | 6.93 |
| Cc1cccc(CNc2ccc(C(=O)N3CCC(CO)CC3)cc2)c1 | 18.9 |
| Cc1csc(CN(C)C(C)C(=O)N2CCc3ccccc3C2)n1 (stereo not given) | -11.7 |
| CS(=O)(=O)Cc1ccc(Cl)cc1NCc1ccccc1F | 6.8 |
| Cc1cnc(CN2CCN(C(C)c3nc(C(C)C)no3)CC2)cn1 (stereo not given) | 9.74 |
| Cc1ccc(C(CNCc2cccn2C)N2CCOCC2)s1 (stereo not given) | 14.9 |
| COc1ccc(CNCC2CCN(CCO)CC2)cc1F | -3.71 |
| Cc1c(C(=O)NCC(C)C)nnn1-c1cccc2c1CCN(C(C)C)C2 | -12.3 |
| O=C(NCC(O)c1ccc(F)cc1F)c1cccnc1O (stereo not given) | 7.58 |
| CN(c1ncc(C(N)=O)cc1Cl)C1CCC(c2ccccc2)CC1 (stereo not given) | 38.8 |
| CC(CCSc1ccccc1)N1CCN(C(=O)c2cccs2)CC1 (stereo not given) | 25.5 |
| CC(=O)N1CCN(C(=O)NCCCc2cn[nH]c2C)CC1 | 12.1 |
| CCc1ncnc(N(C)CC2CCCCO2)c1F (stereo not given) | 3.17 |
| CC(NC(=O)N1CCSC(C)(C)C1)c1noc(-c2ccccc2)n1 (stereo not given) | -22.3 |
| CCOc1cccc(C(C)NCc2ccc(OC)c(OC)c2OC)c1 (stereo not given) | 29.4 |
| Cc1ccc(N2CCCC3(CCN(C(=O)c4sccc4C)C3)C2)nn1 (stereo not given) | -107 |
| CN1C(=O)CC(c2ccccc2)C12CCN(c1ncccn1)CC2 (stereo not given) | -99.4 |
| CS(=O)(=O)N1C[C@H](NC(=O)c2ccno2)[C@@H]2OCCC[C@@H]21 | -112 |
| O=C(CC1CC1)N1CCC2(CC1)CN(c1ccsc1)C(=O)CO2 | -73.1 |

| Structure (SMILES) | cytotoxicity at 10 µM [%] |
| --- | --- |
| Cc1cccc(CN2C(=O)CC[C@@H]3[C@H]2CCN3CC2CCOCC2)n1 | 5.89 |
| COCC(=O)N1CC[C@H]2C[C@H](C)O[C@@H]2C1 | -0.877 |
| CN(c1nccc(-c2cnc3sc(Cl)cn3c2=O)n1)C1CCCCC1 | 1.36 |
| NCCC1CN(c2nc(-c3ccccc3)nc3c2CCNC3)CCO1 (stereo not given) | -9.26 |
| NCCn1cc(C(=O)N2CCCCCC2c2ccco2)nn1 (stereo not given) | -4.94 |
| c1cncc(CN2CCc3ncnc(NCCc4c[nH]cn4)c3CC2)c1 | 2.57 |
| c1ccc(CCc2n[nH]c(CCN3CCCCC3)n2)cc1 | 5.05 |
| CSCc1ccc(N2CCN(c3ccc(Cl)cn3)CC2)nc1 | -9.64 |
| Cc1cc(C)n(CCN(C)c2ccc(-c3nc(C4CC4)no3)cn2)n1 | 6.08 |
| CN1CCNC(=O)C12CCN(C(=O)c1ccc3[nH]c(=O)[nH]c3c1)CC2 | 0.5 |
| CCOc1ccc(CN2CCC3(CC2)CNC(=O)C3)cn1 | 0.987 |
| Fc1ccccc1Cc1noc(CN2CC[C@@H]3CCCC[C@H]3C2)n1 | -6.1 |
| Cc1ccc(C2(O)CCN(C(=O)c3ccc(S(N)(=O)=O)cc3)CC2)nc1 | -2.13 |
| Cc1nc2c(c(N(C)CC3Cc4ccccc4CN3C)n1)CCNCC2 (stereo not given) | -29 |
| O=C(NCCCc1nnc2ccccn12)c1ccccc1C1CCNC1 (stereo not given) | -2.51 |
| O=C(c1cccc(S(=O)(=O)NCCc2cscn2)c1)N1CCOCC1 | 5.67 |
| COc1ccccc1OC1CCN(c2nccc(N)n2)CC1 | 9.28 |
| CSc1ccccc1C(=O)NCc1cc2n(n1)CCCN(CC(C)C)C2 | 3.05 |
| CCN1CCCC1CNC(=O)CCSc1ccc2c(c1)OCCO2 (stereo not given) | -1.58 |
| CN(CCO)Cc1nnc(C2CCN(C(=O)CN3CCCC3)CC2)n1C | 2.1 |
| COCc1cc(N2CCOC(c3ccc(F)cc3)C2)ncn1 (stereo not given) | -0.987 |
| CSCc1noc(CNC(=O)[C@H]2CNC[C@@H](C(=O)N3CCCC3)C2)n1 | 2.79 |

| Structure (SMILES) | cytotoxicity at 10 µM [%] |
| --- | --- |
| Cc1ccc([C@H]2CN(C(C)C)C[C@@H]2NS(=O)(=O)N2CCOCC2)o1 | -1.01 |
| CN(c1ccc(C(=O)NCCN2CCOCC2)c(Cl)c1)S(C)(=O)=O | -11.1 |
| CCC(NC(=O)c1coc(COc2cccc(F)c2F)n1)C(=O)NC (stereo not given) | 1.03 |
| Cc1nnc(SCC(=O)N2CCC3(CC2)c2ccccc2CC3O)o1 (stereo not given) | -20.7 |
| O=C(CCC1CCN(Cc2ncc[nH]2)CC1)Nc1ccccc1Cl | -21.8 |
| OCCC1CN(C2CCC2)CCN1C1CCCC1 (stereo not given) | -18.5 |
| CN(CCc1ccccc1)c1cnn(CC(=O)N2CCSCC2)c(=O)c1 | -8.74 |
| CCOC(=O)COc1ccc(C(C)=O)c(O)c1 | -19.3 |
| COCc1cc(CNc2cnn(CC(F)F)c2)ccc1OC | -7.58 |
| CCOc1ncccc1CNC(=O)c1cccc(C)n1 | -2.42 |
| CC(C)c1nc(CN2CCC(c3ccnn3CCO)CC2)no1 | -5.71 |
| Cc1nccn1CC1CCCN1S(=O)(=O)Cc1ccc(F)cc1 (stereo not given) | -7.69 |
| Cc1cc(C(=O)N2CCCC2c2noc(C)n2)[nH]n1 (stereo not given) | -18.7 |
| CC(C)c1noc(CCC(=O)NCC2CC2)n1 | -28.7 |
| CCc1ncc2c(n1)CN(CCCc1nc3ccccc3o1)CC2 | -10.6 |
| O=C(c1cccc2c1OCO2)N1CCCCC1Cn1cccn1 (stereo not given) | -1.25 |
| N#Cc1ccccc1OCCN1CCCC1Cn1cccn1 (stereo not given) | -9.14 |
| COCCCNc1c(C#N)c2c(c3nncn13)CN(C)CC2 | 5.86 |
| CCN1C(=O)CCC12CCC(NC(=O)c1ccncc1F)CC2 (stereo not given) | 0.758 |
| Cn1nnc2c1CCN(CC1CC1)C2COCC1CC1 (stereo not given) | -110 |
| COCC1CN(Cc2ccc3c(c2)OCO3)Cc2ncn(C)c21 (stereo not given) | 4.18 |
| CNCC(=O)N1CCCC1c1cncc(Oc2ccc(F)cc2)n1 (stereo not given) | -6.44 |

| Structure (SMILES) | cytotoxicity at 10 µM [%] |
| --- | --- |
| Cc1ccc(N2C[C@H](C)[C@]3(CCN(c4cccnc4)C3=O)C2)nn1 | -1.22 |
| CC(=O)N1CCC(c2nc3ccc(-c4ccnn4C)cn3n2)CC1 | 6.84 |
| CN1C(=O)CCC12CCN(c1ccc(C#N)cn1)CC2 | -109 |
| O=C([C@H]1C[C@H]2OCC[C@H]2N(Cc2ccc(F)cc2)C1)N1CCCCO1 | -65.5 |
| COCc1nc(-c2ccnc(N3CCNCC3)n2)no1 | 12.5 |
| COCC1c2c(cnn2C)CCN1C(=O)c1cc(C)on1 (stereo not given) | -79.5 |
| O=C(C1CCC2(CCN(CC3CCOCC3)CC2)O1)N1CCCCO1 (stereo not given) | 1.08 |
| CN(C)CCOCC1CN(Cc2ccsc2)Cc2nnn(C)c21 (stereo not given) | 14.1 |
| O=C(NCc1ccco1)[C@H]1CC[C@@H]2[C@@H](CCN2c2ncc(F)cn2)O1 | -78.4 |
| CNC(=O)CN1CCOCC12CCN(CCc1ccccc1)CC2 | -76.8 |
| c1cc(CN2CCC3(CCOCC3COCC3CC3)CC2)co1 (stereo not given) | -2.69 |
| CCN1CC2(CCOCC2)c2cc(NS(=O)(=O)CC)ccc21 | -104 |
| CN(Cc1ccco1)[C@@H]1CN(Cc2cnn(C)c2)[C@@H]2CCCO[C@H]12 | -75.8 |
| CNC(=O)[C@@]12CCO[C@@H]1CCN(Cc1cccc(C)c1)C2 | -78.4 |
| COCCC(=O)N1CC[C@@H](N2CCOCC2)[C@@H]1Cc1ccccc1 | -70.4 |
| Cc1cccc(CN2C[C@@H]3COC[C@]3(CNC(=O)c3ccccc3)C2)n1 | -0.0606 |
| O=C([C@H]1C[C@H]2OCC[C@H]2N(Cc2cccnc2)C1)N1CCCO1 | -2.83 |
| Cn1cc(C(=O)NCc2cncc3c2CCN(S(C)(=O)=O)C3)cn1 | -105 |
| CN(Cc1ccco1)Cc1cncc2c1CCN(Cc1ccoc1)C2 | -108 |
| Cc1nc(CO[C@H]2CN(C(=O)c3cccn3C)[C@@H]3COC[C@H]23)cs1 | -112 |
| CNC(=O)c1ccc2c(c1)C1(CCN(CCOC)CC1)C(=O)N2 | -1.92 |
| NCC1CCC(C(NC(=O)CC2CCCCC2)c2ccccn2)CC1 (stereo not given) | -7.19 |
